Data taken from ChEMBL document CHEMBL1649165, “Activity profile in vitro of micafungin against Spanish clinical isolates of common and emerging species of yeasts and molds” (2009).
≈ marks a conversion by molar mass, not a printed value.

How the values were obtained:
Type in all cases: functional
Candida parapsilosis = assay: Antimicrobial activity against Candida parapsilosis by broth microdilution method; conditions: Lodderomyces parapsilosis
How it was run: (§1)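 Clinical isolates from human patients, tested by broth microdilution using the AFST-EUCAST reference procedure for fermentative yeasts. The MIC was read per that reference method.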

Candida tropicalis = assay: Antimicrobial activity against Candida tropicalis by broth microdilution method; how it was run: as §1
[1] = tested on: Meyerozyma guilliermondii; assay: Antimicrobial activity against Candida guilliermondii by broth microdilution method; how it was run: as §1
Kluyveromyces marxianus = assay: Antimicrobial activity against Candida kefyr by broth microdilution method; how it was run: as §1
Debaryomyces hansenii = assay: Antimicrobial activity against Candida famata by broth microdilution method; how it was run: as §1
Torulaspora delbrueckii = assay: Antimicrobial activity against Candida coliculosa by broth microdilution method; how it was run: as §1
[Candida] intermedia = Antimicrobial activity against Candida intermedia by broth microdilution method; conditions: Sungouiella intermedia; how it was run: as §1
[2] = tested on: Kazachstania pintolopesii; assay: Antimicrobial activity against Candida pintolopesii by broth microdilution method; conditions: Arxiozyma pintolopesii; how it was run: as §1
[Candida] zeylanoides = Antimicrobial activity against Candida zeylanoides by broth microdilution method; conditions: Dujonia zeylanoides; how it was run: as §1
Saccharomyces cerevisiae = assay: Antimicrobial activity against Saccharomyces cerevisiae by broth microdilution method
Yarrowia lipolytica = assay: Antimicrobial activity against Yarrowia lipolytica by broth microdilution method
[3] = tested on: Cryptococcus deneoformans; assay: Antimicrobial activity against Cryptococcus neoformans var. neoformans by broth microdilution method
How it was run: (§2)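 Clinical isolates of nonfermentative yeasts, tested by broth microdilution following EUCAST recommendations. The only change from that method was a minor modification to improve growth.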

Trichosporon dermatis = assay: Antimicrobial activity against Trichosporon dermatis by broth microdilution method; conditions: Cutaneotrichosporon dermatis
How it was run: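 Nonfermentative yeast clinical isolates (Rhodotorula, Trichosporon) tested by broth microdilution. The EUCAST yeast recommendations were followed strictly, with one minor modification to improve growth. MIC was read as the endpoint.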

Naganishia albida = assay: Antimicrobial activity against Cryptococcus albidus by broth microdilution method; how it was run: as §2
Papiliotrema laurentii = assay: Antimicrobial activity against Cryptococcus laurentii by broth microdilution method; how it was run: as §2
Trichosporon domesticum = assay: Antimicrobial activity against Trichosporon mycotoxinivorans by broth microdilution method; conditions: Apiotrichum domesticum
How it was run: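 Spanish human clinical isolates were tested as nonfermentative yeasts by broth microdilution. The method strictly followed the EUCAST recommendations, with a minor modification to improve growth, and the read-out was the MIC.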

Aspergillus niger = assay: Antimicrobial activity against Aspergillus niger by broth microdilution method
How it was run: (§3)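 Clinical mould isolates, tested by broth microdilution using the AFST-EUCAST reference method for filamentous fungi. For echinocandins, the endpoint was the minimum effective concentration: the lowest drug concentration giving aberrant hyphal growth, read with an inverted microscope.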

Aspergillus sydowii = assay: Antimicrobial activity against Aspergillus sydowii by broth microdilution method; how it was run: as §3
Aspergillus ustus = assay: Antimicrobial activity against Aspergillus ustus by broth microdilution method; how it was run: as §3
Fennellia nivea = assay: Antimicrobial activity against Aspergillus niveus by broth microdilution method; how it was run: as §3
Aspergillus sclerotiorum = assay: Antimicrobial activity against Aspergillus sclerotiorum by broth microdilution method; how it was run: as §3
Aspergillus = assay: Antimicrobial activity against Aspergillus spp. by broth microdilution method; how it was run: as §3
Penicillium = assay: Antimicrobial activity against Penicillium spp. by broth microdilution method
How it was run: (§4)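 Filamentous fungus clinical isolates tested by the AFST-EUCAST reference broth microdilution method for moulds. For echinocandins, the endpoint was the minimum effective concentration: the lowest drug concentration giving aberrant hyphal growth, read with an inverted microscope.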

Fusarium proliferatum = assay: Antimicrobial activity against Fusarium proliferatum by broth microdilution method; how it was run: as §3
Fusarium oxysporum = assay: Antimicrobial activity against Fusarium oxysporum by broth microdilution method; how it was run: as §3
Fusarium verticillioides = assay: Antimicrobial activity against Fusarium verticillioides by broth microdilution method; how it was run: as §4
Paecilomyces lilacinus = assay: Antimicrobial activity against Paecilomyces lilacinus by broth microdilution method; conditions: Purpureocillium lilacinum; how it was run: as §4
Acremonium sp. = assay: Antimicrobial activity against Acremonium sp.by broth microdilution method; how it was run: as §3
Trichoderma = assay: Antimicrobial activity against Trichoderma spp. by broth microdilution method; how it was run: as §4
[4] = Antimicrobial activity against Hormographiella aspergillata by broth microdilution method; conditions: Coprinopsis cinerea; how it was run: as §4
Fusarium reticulatum = assay: Antimicrobial activity against Fusarium reticulatum by broth microdilution method; how it was run: as §4
Neurospora sitophila = assay: Antimicrobial activity against Chrysonilia sitophila by broth microdilution method; how it was run: as §3
Lewia infectoria = assay: Antimicrobial activity against Alternaria infectoria by broth microdilution method; how it was run: as §3
Exophiala dermatitidis = assay: Antimicrobial activity against Exophiala dermatitidis by broth microdilution method
Aureobasidium pullulans = assay: Antimicrobial activity against Aureobasidium pullulans by broth microdilution method
Hortaea werneckii = assay: Antimicrobial activity against Hortaea werneckii by broth microdilution method
Cladosporium = assay: Antimicrobial activity against Cladosporium spp. by broth microdilution method; how it was run: as §3
Scytalidium hyalinum = assay: Antimicrobial activity against Scytalidium hyalinum by broth microdilution method; conditions: Neoscytalidium hyalinum; how it was run: as §4
Lichtheimia corymbifera = assay: Antimicrobial activity against Mycocladus corymbiferus by broth microdilution method; how it was run: as §4
[5] = Antimicrobial activity against Rhizopus microsporus by broth microdilution method; how it was run: as §4
Rhizomucor = assay: Antimicrobial activity against Rhizomucor spp.by broth microdilution method; how it was run: as §4
Saksenaea vasiformis = assay: Antimicrobial activity against Saksenaea vasiformis by broth microdilution method; how it was run: as §4
Exophiala jeanselmei = assay: Antimicrobial activity against Exophiala jeanselmei by broth microdilution method
Beauveria bassiana = assay: Antimicrobial activity against Beauveria bassiana by broth microdilution method; how it was run: as §3

For CCC(C)n1ncn(-c2ccc(N3CCN(c4ccc(OCC5COC(Cn6cncn6)(c6ccc(Cl)cc6Cl)O5)cc4)CC3)cc2)c1=O (stereo not drawn) [ITRACONAZOLE], the MIC50 (Candida parapsilosis) was 0.02 µg/mL (≈ 0.0283 µM), the MIC90 (Candida parapsilosis) was 0.03 µg/mL (≈ 0.0425 µM) and the MIC50 (Candida tropicalis) was 0.02 µg/mL (≈ 0.0283 µM). The MIC90 (Candida tropicalis) was 0.06 µg/mL (≈ 0.085 µM), the MIC50 [1] was 0.25 µg/mL (≈ 0.354 µM) and the MIC90 [1] was greater than 8 µg/mL. The MIC50 (Kluyveromyces marxianus) was 0.02 µg/mL (≈ 0.0283 µM), the MIC90 (Kluyveromyces marxianus) was 0.06 µg/mL (≈ 0.085 µM) and the MIC50 (Debaryomyces hansenii) was 0.12 µg/mL (≈ 0.17 µM). The MIC90 (Debaryomyces hansenii) was greater than 8 µg/mL, the MIC50 (Torulaspora delbrueckii) was 0.12 µg/mL (≈ 0.17 µM) and the MIC90 (Torulaspora delbrueckii) was greater than 8 µg/mL. For the same compound, the MIC50 ([Candida] intermedia) was 0.12 µg/mL (≈ 0.17 µM), the MIC90 ([Candida] intermedia) was greater than 8 µg/mL and the MIC50 [2] was 0.12 µg/mL (≈ 0.17 µM). The MIC90 [2] was greater than 8 µg/mL, the MIC50 ([Candida] zeylanoides) was 0.12 µg/mL (≈ 0.17 µM) and the MIC90 ([Candida] zeylanoides) was greater than 8 µg/mL. It also gave an MIC50 (Saccharomyces cerevisiae) of 0.5 µg/mL (≈ 0.709 µM), an MIC90 (Saccharomyces cerevisiae) of 2 µg/mL (≈ 2.83 µM) and an MIC50 (Yarrowia lipolytica) of 0.5 µg/mL (≈ 0.709 µM). The MIC90 (Yarrowia lipolytica) was greater than 8 µg/mL, the MIC50 [3] was 0.12 µg/mL (≈ 0.17 µM) and the MIC90 [3] was 0.5 µg/mL (≈ 0.709 µM). It also gave an MIC50 (Trichosporon dermatis) of 0.5 µg/mL (≈ 0.709 µM), an MIC90 (Trichosporon dermatis) greater than 8 µg/mL and an MIC50 (Naganishia albida) of 0.5 µg/mL (≈ 0.709 µM). The MIC90 (Naganishia albida) was greater than 8 µg/mL, the MIC50 (Papiliotrema laurentii) was 0.5 µg/mL (≈ 0.709 µM) and the MIC90 (Papiliotrema laurentii) was greater than 8 µg/mL. The MIC50 (Trichosporon domesticum) was 0.5 µg/mL (≈ 0.709 µM), the MIC90 (Trichosporon domesticum) was greater than 8 µg/mL and the MIC50 (Aspergillus niger) was 1 µg/mL (≈ 1.42 µM). For the same compound, the MIC90 (Aspergillus niger) was greater than 8 µg/mL, the MIC50 (Aspergillus sydowii) was 0.5 µg/mL (≈ 0.709 µM) and the MIC90 (Aspergillus sydowii) was greater than 8 µg/mL. The MIC50 (Aspergillus ustus) was 0.5 µg/mL (≈ 0.709 µM), the MIC90 (Aspergillus ustus) was greater than 8 µg/mL and the MIC50 (Fennellia nivea) was 0.5 µg/mL (≈ 0.709 µM). For the same compound, the MIC90 (Fennellia nivea) was greater than 8 µg/mL, the MIC50 (Aspergillus sclerotiorum) was 0.5 µg/mL (≈ 0.709 µM) and the MIC90 (Aspergillus sclerotiorum) was greater than 8 µg/mL. For the same compound, the MIC50 (Aspergillus) was 0.5 µg/mL (≈ 0.709 µM), the MIC90 (Aspergillus) was greater than 8 µg/mL and the MIC50 (Penicillium) was 0.5 µg/mL (≈ 0.709 µM). The MIC90 (Penicillium) was greater than 8 µg/mL, the MIC50 (Fusarium proliferatum) was greater than 8 µg/mL and the MIC90 (Fusarium proliferatum) was greater than 8 µg/mL. It also gave an MIC50 (Fusarium oxysporum) greater than 8 µg/mL, an MIC90 (Fusarium oxysporum) greater than 8 µg/mL and an MIC50 (Fusarium verticillioides) greater than 8 µg/mL. The MIC90 (Fusarium verticillioides) was greater than 8 µg/mL, the MIC50 (Paecilomyces lilacinus) was greater than 8 µg/mL and the MIC90 (Paecilomyces lilacinus) was greater than 8 µg/mL. For the same compound, the MIC50 (Acremonium sp.) was greater than 8 µg/mL, the MIC90 (Acremonium sp.) was greater than 8 µg/mL and the MIC50 (Trichoderma) was greater than 8 µg/mL. The MIC90 (Trichoderma) was greater than 8 µg/mL, the MIC50 [4] was greater than 8 µg/mL and the MIC90 [4] was greater than 8 µg/mL. It also gave an MIC50 (Fusarium reticulatum) greater than 8 µg/mL, an MIC90 (Fusarium reticulatum) greater than 8 µg/mL and an MIC50 (Neurospora sitophila) greater than 8 µg/mL. For the same compound, the MIC90 (Neurospora sitophila) was greater than 8 µg/mL, the MIC50 (Lewia infectoria) was 2 µg/mL (≈ 2.83 µM) and the MIC90 (Lewia infectoria) was greater than 8 µg/mL. The MIC50 (Exophiala dermatitidis) was 0.12 µg/mL (≈ 0.17 µM), the MIC90 (Exophiala dermatitidis) was greater than 8 µg/mL and the MIC50 (Aureobasidium pullulans) was 0.12 µg/mL (≈ 0.17 µM). The MIC90 (Aureobasidium pullulans) was greater than 8 µg/mL, the MIC50 (Hortaea werneckii) was 0.12 µg/mL (≈ 0.17 µM) and the MIC90 (Hortaea werneckii) was greater than 8 µg/mL. It also gave an MIC50 (Cladosporium) of 0.12 µg/mL (≈ 0.17 µM), an MIC90 (Cladosporium) greater than 8 µg/mL and an MIC50 (Scytalidium hyalinum) of 0.12 µg/mL (≈ 0.17 µM). For the same compound, the MIC90 (Scytalidium hyalinum) was greater than 8 µg/mL, the MIC50 (Lichtheimia corymbifera) was 1 µg/mL (≈ 1.42 µM) and the MIC90 (Lichtheimia corymbifera) was greater than 8 µg/mL. The MIC50 [5] was greater than 8 µg/mL, the MIC90 [5] was greater than 8 µg/mL and the MIC50 (Rhizomucor) was greater than 8 µg/mL. The MIC90 (Rhizomucor) was greater than 8 µg/mL, the MIC50 (Saksenaea vasiformis) was greater than 8 µg/mL and the MIC90 (Saksenaea vasiformis) was greater than 8 µg/mL. For the same compound, the MIC50 (Exophiala jeanselmei) was 0.12 µg/mL (≈ 0.17 µM), the MIC90 (Exophiala jeanselmei) was greater than 8 µg/mL and the MIC50 (Beauveria bassiana) was greater than 8 µg/mL. For the same compound, the MIC90 (Beauveria bassiana) was greater than 8 µg/mL.
